This note sets out measurements from ChEMBL document CHEMBL1208680, “Synthesis and cytotoxicity screening of substituted isobenzofuranones designed from anacardic acids” (Eur J Med Chem, 2010).

What is called IC50 is the midpoint of a concentration-inhibition curve.

One experiment deals with MDA-MB-435. Nature of the experiment: Cytotoxicity against human MDA-MB-435 cells after 72 hrs by MTT assay. It counts as functional, cell-based. Particulars: MDA-MB-435, 72 h. A digest of the protocol: (§1)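 Cell lines obtained from NCI, kept in RPMI 1640 with 10% FBS, 2 mM glutamine and penicillin/streptomycin at 37 °C, 5% CO2. Seeding: HL-60 0.3 × 10⁶, SF295 0.6 × 10⁵, MDA-MB435 0.1 × 10⁶ cells/mL. Compounds were added 24 h after seeding at 0.39–25.00 in 0.1% DMSO and left for 72 h. MTT at 0.5 mg/mL was added for 3 h, formazan dissolved in DMSO, absorbance read at 595 nm. IC50 by non-linear regression, triplicate, two independent experiments. Doxorubicin served as positive control.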
(In general: Tetrazolium assays rely on reduction of a dye to a coloured formazan, in cell work by metabolically active cells.)

Another experiment relates to SF-295. Nature of the experiment: Cytotoxicity against human SF295 cells after 72 hrs by MTT assay. It counts as functional, cell-based. The following applies: SF-295, 72 h. In outline: as §1
A further experiment deals with PBMC. Nature of the experiment: Cytotoxicity against human PBMC after 72 hrs by Alamar blue assay. It counts as cell-based. A digest of the protocol: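 PBMC were isolated from heparinized blood of healthy donors on Histopaque-1077 and cultured in RPMI 1640 with 20% FBS plus 2% phytohaemagglutinin. Compounds were added after 24 h at 0.39–25.00 in 0.1% DMSO for 72 h. Alamar Blue was added 24 h before the end. Absorbance at 570 and 595 nm was converted to % reduced. IC50 by non-linear regression, triplicate, two independent experiments.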
On the technique in general: The colour change of resazurin is a common sign of viable cells or microbes.

For experiment [1], the system named is HL-60. The experiment can be described thus: Induction of apoptosis in human HL60 cells assessed as increase in DNA double strand breaks after 24 hrs by Comet assay. It counts as functional, cell-based. In outline:
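Neutral comet assay on HL-60 cells treated for 24 h at 6. Electrophoresis in 100 mM Tris/300 mM sodium acetate, pH 8.5, after 60 min equilibration, then 60 min at 0.5 V/cm. Damage index was scored visually. Vehicle was 0.1% DMSO.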

Experiment [2] deals with HL-60. Nature of the experiment: Induction of apoptosis in human HL60 cells assessed as reduction in viable cells after 24 hrs. Format: functional, cell-based. In outline: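 HL-60 cells were exposed for 24 h. Cells were stained with acridine orange and ethidium bromide (each 100 in PBS) and examined by fluorescence microscopy, 300 cells counted per point. Vehicle was 0.1% DMSO; doxorubicin was the positive control. Three independent experiments in triplicate, ANOVA with Newman-Keuls test.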

In experiment [3] the test system is HL-60. The experiment can be described thus: Cytotoxicity against human HL60 cells assessed as cell viability by BrdU incorporation assay. Format: functional, cell-based. A digest of the protocol: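 HL-60 cells at 0.3 × 10⁶ cells/mL were treated for 24 h, with BrdU added for the final 3 h. Cytospin slides were stained by peroxidase immunocytochemistry with diaminobenzidine and haematoxylin counterstain. Two hundred cells per sample were scored for % BrdU-positive. Vehicle was 0.1% DMSO and the positive control doxorubicin. Mean ± S.E.M. from three independent experiments in triplicate.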
(Dividing cells build labelled thymidine or BrdU into new DNA.)

In experiment [4] the test system is HL-60. The experiment can be described thus: Induction of apoptosis in human HL60 cells assessed as reduction of cells in intact membrane at 6 ug/ml by AO/BE staining. It counts as functional, cell-based.
The test system of experiment [5] is HL-60. The experiment can be described thus: Induction of apoptosis in human HL60 cells assessed as increase in DNA damage after 24 hrs by Comet assay. Format: functional, cell-based. A digest of the protocol:
(§2)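 Alkaline comet assay on HL-60 cells exposed for 3, 6, 12 or 24 h. Lysis at pH 10, 4 °C, at least 1 h. Unwinding for 20 min in 300 mM NaOH/1 mM EDTA (pH >13), then electrophoresis at 0.81 V/cm for 20 min, 4 °C. Tail classes 0–4 were scored visually on 300 cells and converted to a damage index of 0–400. Vehicle was 0.1% DMSO.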

Experiment [6] deals with HL-60. Nature of the experiment: Cytotoxicity against human HL60 cells after 72 hrs by MTT assay. It counts as functional, cell-based. Particulars: HL-60, 72 h. In outline:
as §1

For experiment [7], the system named is HL-60. The experiment can be described thus: Induction of apoptosis in human HL60 cells assessed as increase in DNA damage by Comet assay. Particulars: TDE = time-dependent effect. It counts as functional, cell-based. A digest of the protocol: as §2
Experiment [8] has as its system HL-60. Nature of the experiment: Induction of apoptosis in human HL60 cells assessed as reduction of cells in intact membrane at 3 ug/ml by AO/BE staining. It counts as functional, cell-based.
In experiment [9] the test system is HL-60. Nature of the experiment: Induction of apoptosis in human HL60 cells assessed as increase in DNA strand breaks after 12 hrs by Comet assay. It counts as functional, cell-based. In outline: as §2

In brackets after ≈: the same amount, converted by molar mass. Activity calls are given as the source filed them. The rule behind the calls is not given here.

For the molecule `COc1cccc2c1C(=O)c1c(O)c3c(c(O)c1C2=O)C[C@@](O)(C(=O)CO)C[C@@H]3O[C@H]1C[C@H](N)[C@H](O)[C@H](C)O1` [DOXORUBICIN], the IC50 in the experiment on MDA-MB-435 was found to be 0.03 µg/mL (≈ 0.0552 µM); in the experiment on SF-295, 0.04 µg/mL (≈ 0.0736 µM).
With `CCCCCCCCCCCCCC(=O)C1OC(=O)c2c(OC)cccc21` (racemic), the IC50 was determined as 14.5 µg/mL (≈ 38.7 µM) in the experiment on PBMC, 8.7 µg/mL (≈ 23.2 µM) in the experiment with MDA-MB-435, 3.24 µg/mL (≈ 8.65 µM) with HL-60 [6] and 10.1 µg/mL (≈ 26.9 µM) in the experiment with SF-295. In addition, the outcome with HL-60 [1], in the experiment with HL-60 [4] and in the experiment with HL-60 [8] was Active. In addition, the Activity result was “Dose-dependent effect” with HL-60 [2], “Dose-dependent effect” in the experiment with HL-60 [5] and “tde” with HL-60 [7]. Moreover, the result in the experiment with HL-60 [3] was inactive.
In the case of `CCCCCCCCCCCCC/C=C/c1cccc(OC)c1C(=O)OC`, the half-inhibitory concentration (IC50) in the experiment with PBMC was determined as 19.8 µg/mL (≈ 52.9 µM); with MDA-MB-435, 3.31 µg/mL (≈ 8.84 µM); in the experiment with HL-60 [6] it was 9.96 µg/mL (≈ 26.6 µM); in the experiment on SF-295, 12.8 µg/mL (≈ 34.3 µM). For the same molecule, the Activity entry with HL-60 [2] was “Dose-dependent effect”. For the same molecule, the outcome with HL-60 [3], with HL-60 [4] and in the experiment with HL-60 [9] was Active.
Regarding `CCCCCCCCCCCCCCCc1cccc(OC)c1C(=O)OC`, the IC50 in the experiment on PBMC, in the experiment with MDA-MB-435, in the experiment with HL-60 [6] and in the experiment on SF-295 was above 25 µg/mL in each case.
For the molecule `CCCCCCCCCCCCCC(O)C1OC(=O)c2c(OC)cccc21` (racemic), the IC50 with PBMC was above 25 µg/mL; in the experiment with MDA-MB-435 it was 12.3 µg/mL (≈ 32.6 µM); with HL-60 [6], 21 µg/mL (≈ 55.8 µM); in the experiment on SF-295, above 25 µg/mL. For the same molecule, the outcome in the experiment on HL-60 [3], with HL-60 [4] and in the experiment on HL-60 [9] was Active.
With `CCCCCCCCCCCCCCC(Br)c1cccc(OC)c1C(=O)OC` (stereo unspecified), the half-inhibitory concentration (IC50) in the experiment on PBMC, with MDA-MB-435, with HL-60 [6] and in the experiment on SF-295 was above 25 µg/mL each time.
